Assay results published in ChEMBL document CHEMBL5303300, “EUbOPEN Chemogenomics Library - Multiplex” (2023).
Several values for one entry are separate records, joined by “and”; a condition that tells them apart may be missing. Identical values can stand only once.

System: Fibroblast
Assay: Multiplex assay against human fibroblast
Assay type: toxicity, cell-based
Conditions: number of replicates 2
Method in brief: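 Live cells were stained at seeding with Hoechst33342, BioTracker Green Microtubule Cytoskeleton Dye, MitoTracker Red and Annexin V Alexa Fluor 680, then imaged on a CQ1 microscope at 37°C and 5% CO2 after compound addition. CellPathfinder machine-learning gating split cells into Hoechst high-intensity objects or normal cells. Normal cells were split into healthy, pyknosed or fragmented nuclei, and pyknosed cells into mitotic or apoptotic. Tubulin, mitochondrial-mass and membrane-permeability phenotypes are per cents of healthy-nucleus cells.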

[1] = 12 h, 1 µM, compound concentration 1 uM
[2] = 12 h, 10 µM, compound concentration 10 uM
[3] = 24 h, 1 µM, compound concentration 1 uM
[4] = 24 h, 10 µM, compound concentration 10 uM
[5] = 48 h, 1 µM, compound concentration 1 uM
[6] = 48 h, 10 µM, compound concentration 10 uM

`COc1ccc(-c2cc3c(C)nc(N)nc3n([C@H]3CC[C@H](OCCO)CC3)c2=O)cn1` [PF-04691502] was tested, and the “Population Apoptotic (%)” value [1] was 34% and 55%, the “Population Fragmented Nuclei (%)” value [1] was 15% and 13% and the “Population Healthy Nuclei (%)” value [1] was 73% and 71%. The “Population Hoechst High Intensity Objects (%)” value [1] was 0%, the “Population Membrane Permeable-Phenotype (%)” value [1] was 3% and the “Population Mitochondria Different-Phenotype (%)” value [1] was 3% and 1%. For the same molecule, the “Population Mitotic Cells (%)” value [1] was 65% and 45%, the “Population Normal (%)” value [1] was 100% and the “Population Pyknosed Nuclei (%)” value [1] was 10% and 15%. For the same molecule, the “Population Tubulin-Different-Phenotype (%)” value [1] was 11% and 8%, the “Total Cell Count” value [1] was 270 and 253 and the “Population Apoptotic (%)” value [2] was 55% and 54%. For the same molecule, the “Population Fragmented Nuclei (%)” value [2] was 29% and 27%, the “Population Healthy Nuclei (%)” value [2] was 51% and 60% and the “Population Hoechst High Intensity Objects (%)” value [2] was 1% and 0%. For the same molecule, the “Population Membrane Permeable-Phenotype (%)” value [2] was 5% and 9%, the “Population Mitochondria Different-Phenotype (%)” value [2] was 3% and 1% and the “Population Mitotic Cells (%)” value [2] was 44% and 45%. For the same molecule, the “Population Normal (%)” value [2] was 98% and 100%, the “Population Pyknosed Nuclei (%)” value [2] was 18% and 11% and the “Population Tubulin-Different-Phenotype (%)” value [2] was 26% and 18%. The “Total Cell Count” value [2] was 185 and 202, the “Population Apoptotic (%)” value [3] was 62% and 58% and the “Population Fragmented Nuclei (%)” value [3] was 7% and 9%. The “Population Healthy Nuclei (%)” value [3] was 80% and 72%, the “Population Hoechst High Intensity Objects (%)” value [3] was 0% and the “Population Membrane Permeable-Phenotype (%)” value [3] was 4% and 2%. For the same molecule, the “Population Mitochondria Different-Phenotype (%)” value [3] was 1%, the “Population Mitotic Cells (%)” value [3] was 37% and 41% and the “Population Normal (%)” value [3] was 99%. For the same molecule, the “Population Pyknosed Nuclei (%)” value [3] was 12% and 17%, the “Population Tubulin-Different-Phenotype (%)” value [3] was 7% and 3% and the “Total Cell Count” value [3] was 262 and 247. For the same molecule, the “Population Apoptotic (%)” value [4] was 59% and 65%, the “Population Fragmented Nuclei (%)” value [4] was 20% and the “Population Healthy Nuclei (%)” value [4] was 60% and 66%. For the same molecule, the “Population Hoechst High Intensity Objects (%)” value [4] was 0%, the “Population Membrane Permeable-Phenotype (%)” value [4] was 10% and 8% and the “Population Mitochondria Different-Phenotype (%)” value [4] was 0% and 1%. The “Population Mitotic Cells (%)” value [4] was 40% and 34%, the “Population Normal (%)” value [4] was 99% and 100% and the “Population Pyknosed Nuclei (%)” value [4] was 20% and 13%. The “Population Tubulin-Different-Phenotype (%)” value [4] was 27% and 23%, the “Total Cell Count” value [4] was 161 and 176 and the “Population Apoptotic (%)” value [5] was 60% and 59%. The “Population Fragmented Nuclei (%)” value [5] was 8% and 12%, the “Population Healthy Nuclei (%)” value [5] was 80% and 72% and the “Population Hoechst High Intensity Objects (%)” value [5] was 0%. For the same molecule, the “Population Membrane Permeable-Phenotype (%)” value [5] was 5%, the “Population Mitochondria Different-Phenotype (%)” value [5] was 0% and the “Population Mitotic Cells (%)” value [5] was 39% and 40%. For the same molecule, the “Population Normal (%)” value [5] was 100%, the “Population Pyknosed Nuclei (%)” value [5] was 10% and 15% and the “Population Tubulin-Different-Phenotype (%)” value [5] was 6% and 4%. For the same molecule, the “Total Cell Count” value [5] was 258 and 245, the “Population Apoptotic (%)” value [6] was 66% and the “Population Fragmented Nuclei (%)” value [6] was 12% and 22%. For the same molecule, the “Population Healthy Nuclei (%)” value [6] was 59%, the “Population Hoechst High Intensity Objects (%)” value [6] was 0% and the “Population Membrane Permeable-Phenotype (%)” value [6] was 7% and 4%. The “Population Mitochondria Different-Phenotype (%)” value [6] was 1%, the “Population Mitotic Cells (%)” value [6] was 33% and the “Population Normal (%)” value [6] was 100%. The “Population Pyknosed Nuclei (%)” value [6] was 27% and 17%, the “Population Tubulin-Different-Phenotype (%)” value [6] was 32% and 19% and the “Total Cell Count” value [6] was 140 and 170.
For `C=CC(=O)Nc1ccc2[nH]c(=O)n(C3CCN(Cc4ccc(-c5ccc6c(c5)NC(=O)CO6)cc4)CC3)c2c1` [RL2578], the “Population Apoptotic (%)” value [1] was 34% and 40%, the “Population Fragmented Nuclei (%)” value [1] was 12% and 8% and the “Population Healthy Nuclei (%)” value [1] was 72% and 66%. The “Population Hoechst High Intensity Objects (%)” value [1] was 0%, the “Population Membrane Permeable-Phenotype (%)” value [1] was 4% and the “Population Mitochondria Different-Phenotype (%)” value [1] was 3%. The “Population Mitotic Cells (%)” value [1] was 65% and 60%, the “Population Normal (%)” value [1] was 100% and the “Population Pyknosed Nuclei (%)” value [1] was 15% and 25%. The “Population Tubulin-Different-Phenotype (%)” value [1] was 13% and 15%, the “Total Cell Count” value [1] was 173 and 180 and the “Population Apoptotic (%)” value [2] was 46% and 29%. The “Population Fragmented Nuclei (%)” value [2] was 26% and 23%, the “Population Healthy Nuclei (%)” value [2] was 65% and 67% and the “Population Hoechst High Intensity Objects (%)” value [2] was 0%. The “Population Membrane Permeable-Phenotype (%)” value [2] was 5% and 4%, the “Population Mitochondria Different-Phenotype (%)” value [2] was 0% and 4% and the “Population Mitotic Cells (%)” value [2] was 53% and 70%. The “Population Normal (%)” value [2] was 99% and 100%, the “Population Pyknosed Nuclei (%)” value [2] was 8% and the “Population Tubulin-Different-Phenotype (%)” value [2] was 45% and 35%. The “Total Cell Count” value [2] was 324 and 315, the “Population Apoptotic (%)” value [3] was 48% and 55% and the “Population Fragmented Nuclei (%)” value [3] was 6% and 14%. For the same molecule, the “Population Healthy Nuclei (%)” value [3] was 73% and 65%, the “Population Hoechst High Intensity Objects (%)” value [3] was 0% and the “Population Membrane Permeable-Phenotype (%)” value [3] was 3%. For the same molecule, the “Population Mitochondria Different-Phenotype (%)” value [3] was 4% and 0%, the “Population Mitotic Cells (%)” value [3] was 51% and 44% and the “Population Normal (%)” value [3] was 100%. The “Population Pyknosed Nuclei (%)” value [3] was 19% and 20%, the “Population Tubulin-Different-Phenotype (%)” value [3] was 18% and 19% and the “Total Cell Count” value [3] was 169 and 214. The “Population Apoptotic (%)” value [4] was 63% and 50%, the “Population Fragmented Nuclei (%)” value [4] was 29% and 26% and the “Population Healthy Nuclei (%)” value [4] was 65% and 69%. For the same molecule, the “Population Hoechst High Intensity Objects (%)” value [4] was 0%, the “Population Membrane Permeable-Phenotype (%)” value [4] was 2% and the “Population Mitochondria Different-Phenotype (%)” value [4] was 5% and 4%. For the same molecule, the “Population Mitotic Cells (%)” value [4] was 36% and 50%, the “Population Normal (%)” value [4] was 99% and the “Population Pyknosed Nuclei (%)” value [4] was 5% and 3%. The “Population Tubulin-Different-Phenotype (%)” value [4] was 36% and 24%, the “Total Cell Count” value [4] was 377 and 407 and the “Population Apoptotic (%)” value [5] was 86% and 67%. For the same molecule, the “Population Fragmented Nuclei (%)” value [5] was 14% and 17%, the “Population Healthy Nuclei (%)” value [5] was 71% and 65% and the “Population Hoechst High Intensity Objects (%)” value [5] was 0%. For the same molecule, the “Population Membrane Permeable-Phenotype (%)” value [5] was 5% and 6%, the “Population Mitochondria Different-Phenotype (%)” value [5] was 0% and the “Population Mitotic Cells (%)” value [5] was 13% and 32%. For the same molecule, the “Population Normal (%)” value [5] was 100% and 99%, the “Population Pyknosed Nuclei (%)” value [5] was 14% and 17% and the “Population Tubulin-Different-Phenotype (%)” value [5] was 14% and 8%. For the same molecule, the “Total Cell Count” value [5] was 160 and 217, the “Population Apoptotic (%)” value [6] was 78% and 76% and the “Population Fragmented Nuclei (%)” value [6] was 29%. The “Population Healthy Nuclei (%)” value [6] was 66% and 67%, the “Population Hoechst High Intensity Objects (%)” value [6] was 0% and the “Population Membrane Permeable-Phenotype (%)” value [6] was 0% and 2%. The “Population Mitochondria Different-Phenotype (%)” value [6] was 2% and 1%, the “Population Mitotic Cells (%)” value [6] was 21% and 23% and the “Population Normal (%)” value [6] was 100% and 99%. The “Population Pyknosed Nuclei (%)” value [6] was 4% and 2%, the “Population Tubulin-Different-Phenotype (%)” value [6] was 18% and 13% and the “Total Cell Count” value [6] was 424 and 452.
